A selection: hits, their analogues and other compounds. The true share with any hit is near 3.1%.
CTSL1 counter: blocks F. hepatica cathepsin L1 in PFM18AAP counter-screen. inhibition, % at 5.96 µM. AID 1906. recombinant F. hepatica cathepsin L1, Z-Leu-Arg-MCA fluorescence. 300,000 tested, 0.49% active;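 active = inhibition above the mean of all tested compounds plus 3 SD, set per screening campaign, cut at about 17% in these data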
Myeloid diff 2: myeloid differentiation induction. calls only at 10 µM. ER-HoxA9 myeloid progenitors, lysozyme-GFP differentiation, flow cytometry. 360,000 tested, 1% active;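 active = normalized GFP-positive differentiation at or above the plate's own cutoff, the solvent-only control mean plus 3 SD; inconclusive = no clear call, values can overlap the other calls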;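 note: cells exposed to compound for four days before flow analysis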
PP5 inh: blocks human protein phosphatase 5 activity | P53041 | purified PP5c, OMFP substrate fluorescence | inhibition, % at 6.7 µM | 320,000 tested, 0.18% active | AID 1987;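 active = inhibition above the campaign's mean inhibition across all tested compounds plus 3 SD, cut at about 9.5% in these data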
core dimer inh: blocks dimerization of HCV core protein. TR-FRET GST/Flag-core106 dimerization, 1536-well. inhibition, % at 5 µM. 300,000 tested, 0.33% active. AID 1899;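 active = inhibition above the mean of all tested compounds plus 3 SD, set per screening campaign, cut at about 45% in these data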
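Material: Tagged HCV core106 pair (GST and Flag) | Amount: GST-core106 13.5 nM, Flag-core106 17 nM | Medium: KF-containing HEPES buffer, pH 7.45, DTT, CHAPS, BSA | Reagent: Eu donor and XL665 acceptor anti-tag antibodies | Schedule: 4 h at 22.5 °C | Technique: Time-resolved FRET, ex 340 nm, em 617 and 671 nm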
NadD inh: blocks S. aureus nicotinate mononucleotide adenylyltransferase. 360,000 tested, 0.78% active. purified NadD enzyme, colorimetric absorbance read-out. inhibition, % at 20 µM; in the data active = inhibition above about 26%
PP1 inh: blocks human PP1-alpha phosphatase, a PP5 counter-screen; P62136; purified PP1alpha, OMFP fluorescence; inhibition, % at 6.7 µM; 320,000 tested, 0.9% active; AID 2235;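 active = inhibition above the mean inhibition of all tested compounds plus 3 SD, computed separately for each screening campaign, cut at about 15% in these data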
Target sequence (P62136 whole entry, looked up): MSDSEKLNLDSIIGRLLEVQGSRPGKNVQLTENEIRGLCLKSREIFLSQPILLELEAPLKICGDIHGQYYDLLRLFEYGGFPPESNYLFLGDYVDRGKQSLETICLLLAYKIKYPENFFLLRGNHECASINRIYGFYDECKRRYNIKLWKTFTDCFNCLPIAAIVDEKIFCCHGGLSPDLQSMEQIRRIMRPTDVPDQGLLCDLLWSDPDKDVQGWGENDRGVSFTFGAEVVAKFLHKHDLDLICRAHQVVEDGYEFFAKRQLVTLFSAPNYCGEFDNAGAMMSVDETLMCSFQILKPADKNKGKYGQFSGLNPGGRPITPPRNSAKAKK
Large screens that a line does not name were inactive.

C[C@@H]1COC(=O)[C@H](Cc2ccc(F)cc2)C/C=C\C[C@@H](CC(=O)NCCO)C(=O)N1	none (no result: CTSL1 counter, PP5 inh, core dimer inh, PP1 inh)
CCN(CC)CCOC(=O)c1ccc(NC(=S)NC(=O)/C=C/c2ccco2)cc1	none (no result: Myeloid diff 2, NadD inh)
Cc1ccc(F)c(NC(=O)c2c(-c3ccccc3)noc2C)c1	none
CCSc1nnc2ccc(-c3ccc(OC)c(OC)c3)nn12	Myeloid diff 2 active
CC(C)(C)c1cc(-c2csc(Nc3ccccc3)[n+]2Cc2ccc(C(=O)O)cc2)cc(C(C)(C)C)c1O	NadD inh 66
CCOC(=O)C1=C(C)C(c2ccc(OC)cc2)NC(=S)N1 (centres undefined)	CTSL1 counter 17.1
C/C(=N\Nc1ccc(S(=O)(=O)Nc2ccc(Cl)cc2)cc1[N+](=O)[O-])c1ccc(N2CCOCC2)cc1	none
CCCCN1CC(=O)N2[C@H]3c4cc(Br)ccc4OC[C@@H]3[C@H](C(=O)OCC)[C@]2(C)C1=O	none (no result: CTSL1 counter, core dimer inh)
COc1ccc(C2=NN(C(=O)CSc3ncccn3)C(c3ccc(C)cc3)C2)cc1 (centres undefined)	none
CN(CCCC(=O)Nc1ccc(Br)cc1F)S(=O)(=O)c1ccccc1	none
Cc1cccc2c1c1ccc3c(c1n2C)C(=O)C=CC3=O	NadD inh 50 (no result: CTSL1 counter, PP5 inh, core dimer inh, PP1 inh)
O=C(CCl)Nc1cccc(Oc2cnccn2)c1	CTSL1 counter 56
O=C(N/N=C/c1ccccn1)c1cc(-c2ccccc2Cl)n[nH]1	none
CC1CCN(C(=O)c2cc(-c3ccco3)on2)CC1	none
CCOc1ccc(OCCC(=O)OCC(=O)NCc2ccc(Cl)cc2)cc1	none
O=C(C[C@H]1C/C=C\CC[C@H](Cc2ccc(F)cc2)C(=O)OC[C@H]2CCCN2C1=O)NCCO	none (no result: CTSL1 counter, PP5 inh, core dimer inh, PP1 inh)
COCCn1c(C)cc(C(=O)COC(=O)c2cc3c(s2)CCC3)c1C	core dimer inh 79
COc1cc(OC)cc(-c2nnc(SCC(=O)N(Cc3ccccc3)C(C)(C)C)o2)c1	Myeloid diff 2 active
O=C(COC(=O)c1ccc([N+](=O)[O-])s1)NNC(=O)c1ccccc1	none (no result: CTSL1 counter, PP5 inh, core dimer inh, PP1 inh)
COC(=O)c1ccc(NC(=O)CNC(=O)c2sc3ccccc3c2Cl)cc1	PP1 inh 15.3 (no result: CTSL1 counter, core dimer inh)
COc1cccc(OC)c1OCc1cc(C2C3CCCC=C3C(C#N)=C(N)C2(C#N)C#N)c(C)cc1C (centres undefined)	core dimer inh 56.3
CCOC(=O)c1sc(-c2ccc(C(F)(F)F)cc2)nc1O	PP1 inh 16.6
CSc1nsc(/C=C/Nc2ccc(O)cc2C)c1C#N	Myeloid diff 2 active
Cc1ccc(NC(=O)COC(=O)CNC(=O)C2CCCCC2)c(Br)c1	CTSL1 counter 47
COc1ccc(O)c(-c2cc(-c3ccc(F)cc3)n[nH]2)c1	none
COc1ccc(C#Cc2c(-c3ccsc3)oc3ccc(N4CCOCC4)cc23)cc1	none
COc1ccc(CNC(=O)C2CCCN(c3nc4ccccc4o3)C2)c(OC)c1 (centres undefined)	none
N#Cc1ccccc1CSc1nc2ccc(NC(=O)c3ccccc3C(=O)O)cc2s1	core dimer inh 47.1
Cc1ccc(NC(=O)c2oc3ccccc3c2NC(=O)c2ccc3c(c2)OCO3)cc1	Myeloid diff 2 active
O=C(COC(=O)C1(c2ccccc2)CC1)NNC(=O)c1ccccc1	none
CC(=O)N1CCN(S(=O)(=O)c2cccc(C(=O)NNC(=O)COc3ccc(F)cc3)c2)CC1	none (no result: CTSL1 counter, core dimer inh)
CCN(CC)c1ccc(/C=N/N=C(c2ccccc2)c2ccccc2)c(O)c1	Myeloid diff 2 active
Cc1ccccc1/C=N/Nc1ccnc2cc(Cl)ccc12	none
OCC(O)C1OC(c2ccco2)OC(CO)C1O (centres undefined)	none (no result: CTSL1 counter, PP5 inh, core dimer inh, PP1 inh)
CC(C)COC(=O)N1CCCCC1c1cc(C(=O)NCc2ccccc2)no1 (centres undefined)	none (no result: CTSL1 counter, PP5 inh, core dimer inh, PP1 inh)
CCc1cccc(NC(=O)C2CCN(c3ncnc4sc(C)c(C)c34)CC2)c1	none (no result: CTSL1 counter, PP5 inh, core dimer inh, PP1 inh)
Cc1cccc(C(=O)c2c(N)sc3c2CCCC3)c1	core dimer inh 49
COc1cc(OC)cc(C(=O)NC(=S)Nc2ccc3c4c(cccc24)CC3)c1	Myeloid diff 2 active
CN1CCN(C(=O)c2ccc(-c3cnn(C)c3)c3ccoc23)CC1	none (no result: CTSL1 counter, PP5 inh, core dimer inh, PP1 inh)
C=CCN1C(=O)c2ccccc2NC1c1cc(Br)cs1 (centres undefined)	none
COc1cc2c(cc1OC)C(c1cccs1)N(C(=O)c1cccnc1)CC2 (centres undefined)	Myeloid diff 2 inconclusive
Cc1c(Cl)cnc(NC(=O)CSc2n[nH]c(N)n2)c1Cl	none (no result: CTSL1 counter, core dimer inh)
CC1(C(=O)Nc2ccc3[nH]ncc3c2)CCN1C(=O)C/C=C/c1ccccc1 (centres undefined)	Myeloid diff 2 active (no result: CTSL1 counter, PP5 inh, core dimer inh, PP1 inh)
CN1C(=O)C(C)(C)c2cc(S(=O)(=O)N3CCN(c4cccc(Cl)c4)CC3)ccc21	Myeloid diff 2 active
CCCCC(=O)N1CCCC(C(=O)OCC)C1 (centres undefined)	Myeloid diff 2 active
Cc1ccc(S(=O)(=O)Nc2ccc3c(c2)n(C)c(=O)n3C)cc1	none
Nc1ccc2c(c1)C(=O)C(=O)c1ccccc1-2	CTSL1 counter 112, Myeloid diff 2 inconclusive, PP1 inh 39
CN(C)c1ccc(C(C(=O)NCc2ccccc2)N(Cc2ccco2)C(=O)c2snc(C(N)=O)c2N)cc1 (centres undefined)	none
CC(=O)Nc1ccc(NC(=O)CNC(=O)COc2ccccc2)cc1	none
CCN(CC)c1ccc(/C=C/C(=O)C2C(=O)C=C(C)OC2=O)cc1 (centres undefined)	Myeloid diff 2 active
O=C(Cn1nnc(-c2ccc(F)cc2)n1)NC(=O)NC1CCCCC1	none (no result: CTSL1 counter, PP5 inh, core dimer inh, PP1 inh)
CN(CCc1ccccn1)Cc1ccc(Cl)cc1Cl	Myeloid diff 2 active
Oc1ccc(/C=N/Nc2ccnc3cc(Cl)ccc23)c(O)c1	Myeloid diff 2 active
CC(C)C[C@H](NC(=O)OC(C)(C)C)c1nnc(SCc2ccccc2)o1	CTSL1 counter 23
Cc1ccc(OCc2ccc([N+](=O)[O-])cc2)c([N+](=O)[O-])n1	none
O=C(c1ccco1)N1CCN(C(=O)c2cc(-c3ccccn3)nc3ccc(Cl)cc23)CC1	core dimer inh 76.2
COCCNC(=O)C1(C)CCCN(C(=O)c2ccc(F)cc2Cl)C1 (centres undefined)	none (no result: CTSL1 counter, PP5 inh, core dimer inh, PP1 inh)
Cc1cccc(NC(=O)CSc2nc3ccccc3nc2N2CC(C)OC(C)C2)c1 (centres undefined)	none
Cc1ccc(-n2c(-c3ccc(Cl)cc3)n[nH]c2=S)c(C)c1	Myeloid diff 2 active
C=CCOc1ccc(C2C(C(=O)c3ccc(C)o3)=C(O)C(=O)N2Cc2cccnc2)cc1 (centres undefined)	PP1 inh 23
C[C@H](O)[C@@H]1CN2CCc3c([nH]c4ccc(-c5ccc6c(c5)OCO6)cc34)[C@@H]2C[C@@H]1N(C)C(=O)Nc1ccc(F)cc1	none (no result: CTSL1 counter, PP5 inh, core dimer inh, PP1 inh)
NNc1nc2c(-c3ccc(Cl)cc3)nnn2c2ccccc12	Myeloid diff 2 active
CCOC(=O)N1CCN(C(=O)/C(=C/c2cccs2)NC(=O)c2ccc(OC)c(OC)c2)CC1	none
